Experimental findings from the array DNA melting data of Ke et al. (doi:10.1101/2024.01.08.574731) are described below.

A short description of series [1]: folding enthalpy; higher = less favourable; fluorescence melt of hairpins on a sequencing array, two-state fit. Conditions: sodium 0.088 M. In a few lines: (§1)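 On a sequenced MiSeq flow cell, library hairpins with annealed Cy3 and quencher oligos were imaged for Cy3 fluorescence in 2.5 °C steps up to 60 °C, in 50 mM Na-HEPES pH 8.0, 25 mM NaCl. Normalisation used pre-quench Cy3 and control constructs. Bootstrapped two-state fits gave melting temperature and folding enthalpy, combined by inverse variance across four replicates and with fitted temperatures raised by 9.35 °C to match UV melts.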

Series [2] can be described thus: melting temperature; fluorescence melt of hairpins on a sequencing array, two-state fit, raised by 9.35 °C to match UV melts. As to conditions: sodium 0.088 M. In a few lines:
as §1

On to GGGTTTGGAAACAAGCCC (((.(((....))).))), for which, in series [1], the folding enthalpy was -32.1 kcal/mol. Moreover, in series [2], the Tm was 52.7 °C.

For GCATTTACGAAAGTATGC (((..(((....)))))), in series [1], the folding enthalpy was -22.2 kcal/mol. The Tm in series [2] is 38 °C.

For GAGTGCGAAAGCAGGCTC ((((((....)))..))), in series [1], the folding enthalpy was -16.7 kcal/mol. Further, the Tm in series [2] came to 48.3 °C.

Take CGCCATCGGAAACGAGCG (((..(((....)))))): the folding enthalpy in series [1] is -18.1 kcal/mol. For the same sequence, the Tm in series [2] turned out to be 37 °C.

In the case of GATCTGAGTCCAGATC ((((((....)))))), in series [1], the folding enthalpy is -30 kcal/mol. Further, the Tm in series [2] came out at 46.7 °C.

As to GTCAGTGCGAAAGCAGAC (((..(((....)))))), the folding enthalpy in series [1] was -14.4 kcal/mol. Also, the Tm in series [2] amounted to 39.6 °C.

Take GATCAACCCATTGATC ((((((....)))))): the folding enthalpy in series [1] was -31.8 kcal/mol. Besides, the Tm in series [2] stood at 44.8 °C.

With GTGTCAGGAAACCAACAC ((((..(....)..)))), the folding enthalpy in series [1] is -13.5 kcal/mol. For the same sequence, the Tm in series [2] is 28 °C.

On to GACTTTGGAAACAAGGTC (((.(((....))).))), for which the folding enthalpy in series [1] is -38.1 kcal/mol. Besides, the Tm in series [2] is 41.8 °C.

Consider GCCAGGCGAAAGCGTTGC ((.(.((....)).).)), for which the folding enthalpy in series [1] was -16.6 kcal/mol. For the same sequence, the Tm in series [2] stood at 34.2 °C.

Consider GATCCTGACCAGGATC ((((((....)))))), for which the folding enthalpy in series [1] was -45.1 kcal/mol. Also, the Tm in series [2] turned out to be 56.5 °C.

For the sequence GGCTTCGGAAACGAAGTC (.(((((....))))).), the folding enthalpy in series [1] is -30.1 kcal/mol. Further, in series [2], the Tm came to 53.5 °C.

As to CGGGCGGAAACGCCGCCG ((((((....)))..))), the folding enthalpy in series [1] was -10.2 kcal/mol. For the same sequence, the Tm in series [2] was 47.8 °C.

For the sequence GCACACGAAAGTGGCTGC ((((((....)))..))), the folding enthalpy in series [1] is -20.7 kcal/mol. Also, the Tm in series [2] was 54.3 °C.

Turning to GATCGTTGGAACGATC ((((((....)))))), in series [1], the folding enthalpy is -42.4 kcal/mol. Also, the Tm in series [2] is 54.4 °C.

For the sequence GCTAGTACGAAAGTAAGC (((..(((....)))))), in series [1], the folding enthalpy was -14.7 kcal/mol. For the same sequence, the Tm in series [2] worked out at 28.2 °C.

Regarding GCGACTGATCGC ((((....)))), in series [1], the folding enthalpy was -21.9 kcal/mol. In series [2], the Tm was found to be 46.8 °C.

On to GCGTACGAACGC ((((....)))), for which the folding enthalpy in series [1] was -23.9 kcal/mol. Further, the Tm in series [2] came out at 51.5 °C.

GATCATGTGTATGATC ((((((....)))))): the folding enthalpy in series [1] was -41.9 kcal/mol. The Tm in series [2] came to 48.4 °C.

On to GATCAGCCGACTGATC ((((((....)))))), for which, in series [1], the folding enthalpy is -35.5 kcal/mol. In addition, the Tm in series [2] came to 49.6 °C.

On to GTATAGAAATATAC (((((....))))), for which, in series [1], the folding enthalpy was -7.94 kcal/mol. For the same sequence, the Tm in series [2] turned out to be 23.1 °C.

Take GCGGTTGGAAACGACTGC ((.((.(....).)).)): the folding enthalpy in series [1] was -15.3 kcal/mol. Besides, in series [2], the Tm was 37.8 °C.

In the case of GACGAACCGAAAGGTGTC (((..(((....)))))), the folding enthalpy in series [1] was -16.4 kcal/mol. Also, in series [2], the Tm turned out to be 43.1 °C.

Consider CGCGACGGAAACGTAGCG (((.(((....))).))), for which, in series [1], the folding enthalpy is -38.6 kcal/mol. In addition, the Tm in series [2] turned out to be 58.6 °C.

Consider GTTTGAGGAAACTCGAAC (((.(((....))).))), for which the folding enthalpy in series [1] was -31.7 kcal/mol. Besides, the Tm in series [2] amounted to 45.6 °C.

On to GATCACTTCGGTGATC ((((((....)))))), for which, in series [1], the folding enthalpy is -40 kcal/mol. In addition, the Tm in series [2] stood at 57.4 °C.

Take GGCAGATCGAAAGATGCC (((..(((....)))))): the folding enthalpy in series [1] was -26.8 kcal/mol. In addition, the Tm in series [2] was 49.4 °C.

Turning to GAAAACGAAAGTTGCTTC ((((((....)))..))), the folding enthalpy in series [1] is -19.8 kcal/mol. In series [2], the Tm was 33.1 °C.

On to CGGGTCGGAAACGACCG (((.(((....)))))), for which the folding enthalpy in series [1] is -11.4 kcal/mol. Moreover, in series [2], the Tm amounted to 61.7 °C.

With GGCGAGTCGAAAGACGCC (((..(((....)))))), the folding enthalpy in series [1] was -22.2 kcal/mol. Also, the Tm in series [2] was 56.3 °C.

As for GATCACATCTGTGATC ((((((....)))))), the folding enthalpy in series [1] was -38.7 kcal/mol. Further, the Tm in series [2] amounted to 57.9 °C.

In the case of GATCCGCACACGGATC ((((((....)))))), in series [1], the folding enthalpy was -44.5 kcal/mol. In addition, the Tm in series [2] turned out to be 59.9 °C.

Turning to GCCTCAGGAAACTGAGAC (.(((((....))))).), the folding enthalpy in series [1] was -20.8 kcal/mol. Also, the Tm in series [2] came to 38.4 °C.

For the sequence GCGAGAGAAATCTCGC ((((((....)))))), the folding enthalpy in series [1] is -32.3 kcal/mol. In addition, the Tm in series [2] was 66.8 °C.

Take GCTGAGCGAAAGCGCTGC ((.(.((....)).).)): the folding enthalpy in series [1] was -16.1 kcal/mol. Also, the Tm in series [2] was determined as 54.7 °C.

On to GACGACGAAAGTCATGTC ((((((....)))..))), for which the folding enthalpy in series [1] was -15.2 kcal/mol. The Tm in series [2] stood at 40.3 °C.

For the sequence GGGCTTACGAAAGTACCC (((..(((....)))))), the folding enthalpy in series [1] was -20.9 kcal/mol. For the same sequence, the Tm in series [2] was 34.4 °C.
